17 molecules from ChEMBL document CHEMBL1135657, “Novel dual inhibitors of AChE and MAO derived from hydroxy aminoindan and phenethylamine as potential treatment for Alzheimer's disease” (J Med Chem, 2002) can be followed below.

The target in experiment [1] is T1, Butyrylcholinesterase (Equus caballus, UniProt Q9N1N9). Nature of the experiment: In vitro inhibitory concentration against Butyrylcholinesterase of horse serum; value ranges from 0.25-0.40. In outline:
(§1)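 Ellman assay followed, with 200 µM butyrylthiocholine as substrate. Runs were in triplicate with four-point dose-response curves. IC50 and fiducial limits came from log concentration versus % inhibition.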

Experiment [2] has as its target T2, Acetylcholinesterase (Homo sapiens, UniProt P22303). Kind of experiment: In vitro inhibitory concentration against purified Acetylcholinesterase of human erythrocytes; value ranges from 224-1012.
The target of experiment [3] is T2, Acetylcholinesterase. Kind of experiment: In vitro inhibitory concentration against purified Acetylcholinesterase of human erythrocytes; value ranges from 11.9-128.
In experiment [4] the target is T3, Amine oxidase [flavin-containing] A (Rattus norvegicus, UniProt P21396).
T3 sequence (P21396 whole entry): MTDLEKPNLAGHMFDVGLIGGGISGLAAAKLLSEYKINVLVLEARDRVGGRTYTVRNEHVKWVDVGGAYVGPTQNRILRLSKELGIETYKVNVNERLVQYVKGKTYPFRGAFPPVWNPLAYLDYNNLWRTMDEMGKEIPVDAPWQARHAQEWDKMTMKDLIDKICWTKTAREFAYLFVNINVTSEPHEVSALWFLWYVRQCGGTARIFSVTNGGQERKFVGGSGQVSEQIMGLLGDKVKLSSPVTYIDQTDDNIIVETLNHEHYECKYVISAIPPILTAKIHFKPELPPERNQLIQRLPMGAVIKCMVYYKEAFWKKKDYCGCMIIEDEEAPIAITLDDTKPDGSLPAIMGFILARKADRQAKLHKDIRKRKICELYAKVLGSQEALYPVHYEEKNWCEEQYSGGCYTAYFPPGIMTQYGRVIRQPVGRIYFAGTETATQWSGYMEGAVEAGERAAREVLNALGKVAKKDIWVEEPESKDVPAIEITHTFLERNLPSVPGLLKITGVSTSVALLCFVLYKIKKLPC
Nature of the experiment: In vitro inhibitory concentration against Monoamine oxidase A of rat brain homogenates; value ranges from 190-310. In kind it is tissue-based.

Experiment [5] addresses T1, Butyrylcholinesterase. Kind of experiment: In vitro inhibitory concentration against Butyrylcholinesterase of horse serum; value ranges from 0.8-3.2.
In experiment [6] the target is T4, Amine oxidase [flavin-containing] B (Rattus norvegicus, UniProt P19643).
T4 sequence (P19643 whole entry): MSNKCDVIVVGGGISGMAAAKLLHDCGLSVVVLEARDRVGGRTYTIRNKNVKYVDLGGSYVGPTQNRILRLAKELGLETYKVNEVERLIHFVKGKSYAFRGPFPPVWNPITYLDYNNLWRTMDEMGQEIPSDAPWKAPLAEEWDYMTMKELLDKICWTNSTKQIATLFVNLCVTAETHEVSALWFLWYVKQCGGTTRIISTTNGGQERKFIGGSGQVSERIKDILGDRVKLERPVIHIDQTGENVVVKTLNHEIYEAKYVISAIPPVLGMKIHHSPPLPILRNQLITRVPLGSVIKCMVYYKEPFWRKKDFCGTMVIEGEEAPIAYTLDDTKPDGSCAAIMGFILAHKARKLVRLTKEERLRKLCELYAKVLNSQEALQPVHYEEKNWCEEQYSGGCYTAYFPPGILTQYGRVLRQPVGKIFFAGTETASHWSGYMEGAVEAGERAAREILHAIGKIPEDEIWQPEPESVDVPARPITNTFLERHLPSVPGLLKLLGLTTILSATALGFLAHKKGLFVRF
Kind of experiment: In vitro inhibitory concentration against Monoamine oxidase B of rat brain homogenates. The format is tissue-based.

Experiment [7] deals with T2, Acetylcholinesterase. Kind of experiment: In vitro inhibitory concentration against purified Acetylcholinesterase of human erythrocytes; value ranges from […]-[…].
Experiment [8] has as its target T1, Butyrylcholinesterase. Kind of experiment: In vitro inhibitory concentration against Butyrylcholinesterase of horse serum; value ranges from 0.85-1.96. The procedure, abridged: as §1
Experiment [9] has as its target T3, Amine oxidase [flavin-containing] A. Kind of experiment: In vitro inhibitory concentration against Monoamine oxidase A of rat brain homogenates; value ranges from 0.72-0.97. In kind it is tissue-based.
Experiment [10] deals with T4, Amine oxidase [flavin-containing] B. Kind of experiment: In vitro inhibitory concentration against Monoamine oxidase B of rat brain homogenates; value ranges from 90-260.
In experiment [11] the target is T2, Acetylcholinesterase.
Experiment [12] deals with T1, Butyrylcholinesterase. Kind of experiment: In vitro inhibitory concentration against Butyrylcholinesterase of horse serum; value ranges from 0.016-0.021. In outline:
as §1

The target in experiment [13] is T3, Amine oxidase [flavin-containing] A. Kind of experiment: In vitro inhibitory concentration against Monoamine oxidase A of rat brain homogenates; value ranges from 290-920. In kind it is tissue-based.
The target of experiment [14] is T2, Acetylcholinesterase. Kind of experiment: In vitro inhibitory concentration against purified Acetylcholinesterase of human erythrocytes; value ranges from 28.1-58.3.
Experiment [15] addresses T2, Acetylcholinesterase. Kind of experiment: In vitro inhibitory concentration against purified Acetylcholinesterase of human erythrocytes.
Experiment [16] has as its target T1, Butyrylcholinesterase. Nature of the experiment: In vitro inhibitory concentration against Butyrylcholinesterase of horse serum; value ranges from 4.9-11.2. The procedure, abridged: as §1
Experiment [17] deals with T2, Acetylcholinesterase. This is another data set of the same source.
Experiment [18] addresses T1, Butyrylcholinesterase. Kind of experiment: In vitro inhibitory concentration against Butyrylcholinesterase of horse serum; value ranges from 0.99-1.91. In outline: as §1
In experiment [19] the target is T2, Acetylcholinesterase. Kind of experiment: In vitro inhibitory concentration against purified Acetylcholinesterase of human erythrocytes; value ranges from 1.28-3.30.
Experiment [20] concerns the target T1, Butyrylcholinesterase. Nature of the experiment: In vitro inhibitory concentration against Butyrylcholinesterase of horse serum; value ranges from 0.009-0.024. In outline: as §1
Experiment [21] concerns the target T3, Amine oxidase [flavin-containing] A. Kind of experiment: In vitro inhibitory concentration against Monoamine oxidase A of rat brain homogenates; value ranges from 7.6-12.5. The format is tissue-based.
Experiment [22] addresses T2, Acetylcholinesterase. Nature of the experiment: In vitro inhibitory concentration against purified Acetylcholinesterase of human erythrocytes; value ranges from 0.008-0.012.
Experiment [23] concerns the target T2, Acetylcholinesterase. Nature of the experiment: In vitro inhibitory concentration against purified Acetylcholinesterase of human erythrocytes; value ranges from 5.5-45.9.
Experiment [24] addresses T3, Amine oxidase [flavin-containing] A. Nature of the experiment: In vitro inhibitory concentration against Monoamine oxidase A of rat brain homogenates; value ranges from 29-44. In kind it is tissue-based.
Experiment [25] has as its target T4, Amine oxidase [flavin-containing] B. Nature of the experiment: In vitro inhibitory concentration against Monoamine oxidase B of rat brain homogenates; value ranges from 6-350.
In experiment [26] the target is T2, Acetylcholinesterase. Nature of the experiment: In vitro inhibitory concentration against purified Acetylcholinesterase of human erythrocytes; value ranges from 1.7-6.4.
Experiment [27] concerns the target T1, Butyrylcholinesterase. Kind of experiment: In vitro inhibitory concentration against Butyrylcholinesterase of horse serum; value ranges from 2.1-4.1. The procedure, abridged:
as §1

The nature of experiment [28]: Bimolecular rate constant for carbamoylation of ACHE. The format is ADME. The procedure, abridged: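 Human erythrocyte AChE preincubated with inhibitor at 37 °C in 0.1 M phosphate buffer, pH 7.4, under Ellman conditions with 200 µM […]. Pseudo-first-order rate constants (k_obs) for progressive inhibition were obtained at 4-5 inhibitor concentrations. The apparent bimolecular carbamylation constant k_i was calculated from these.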

T2 sequence (P22303 whole entry): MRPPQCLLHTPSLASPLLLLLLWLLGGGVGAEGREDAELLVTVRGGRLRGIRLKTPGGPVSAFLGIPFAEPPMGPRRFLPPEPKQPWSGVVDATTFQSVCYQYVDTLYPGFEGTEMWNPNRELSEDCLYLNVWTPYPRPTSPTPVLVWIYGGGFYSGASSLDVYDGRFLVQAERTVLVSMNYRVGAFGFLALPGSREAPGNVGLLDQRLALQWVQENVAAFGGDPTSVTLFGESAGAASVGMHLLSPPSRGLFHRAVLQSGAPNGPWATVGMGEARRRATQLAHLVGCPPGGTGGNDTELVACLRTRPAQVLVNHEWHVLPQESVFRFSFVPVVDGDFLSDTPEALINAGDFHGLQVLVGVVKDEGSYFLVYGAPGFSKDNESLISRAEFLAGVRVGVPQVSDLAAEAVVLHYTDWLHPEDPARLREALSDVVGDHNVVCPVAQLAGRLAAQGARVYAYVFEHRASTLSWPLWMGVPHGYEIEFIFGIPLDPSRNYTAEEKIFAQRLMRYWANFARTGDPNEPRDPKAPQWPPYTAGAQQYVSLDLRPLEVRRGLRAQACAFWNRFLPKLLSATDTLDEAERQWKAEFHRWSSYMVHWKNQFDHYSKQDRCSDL
T1 sequence (Q9N1N9 whole entry): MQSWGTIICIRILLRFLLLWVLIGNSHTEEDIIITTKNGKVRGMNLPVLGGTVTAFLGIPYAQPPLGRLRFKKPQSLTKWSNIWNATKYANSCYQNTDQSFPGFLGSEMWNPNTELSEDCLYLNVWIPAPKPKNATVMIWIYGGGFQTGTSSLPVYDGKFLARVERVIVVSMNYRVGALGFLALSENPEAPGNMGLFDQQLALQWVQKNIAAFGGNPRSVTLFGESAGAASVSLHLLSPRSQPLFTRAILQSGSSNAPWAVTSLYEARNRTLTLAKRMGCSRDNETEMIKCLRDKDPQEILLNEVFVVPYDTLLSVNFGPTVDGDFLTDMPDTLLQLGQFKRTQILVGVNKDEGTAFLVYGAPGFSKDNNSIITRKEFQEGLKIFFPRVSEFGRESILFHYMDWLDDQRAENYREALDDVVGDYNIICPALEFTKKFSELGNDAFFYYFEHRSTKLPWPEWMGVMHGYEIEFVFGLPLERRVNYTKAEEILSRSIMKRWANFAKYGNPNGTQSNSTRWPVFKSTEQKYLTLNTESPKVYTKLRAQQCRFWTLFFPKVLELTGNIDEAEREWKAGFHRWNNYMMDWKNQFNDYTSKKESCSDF

One may read the IC50 as the concentration that gives 50% inhibition. For `C#CCNC1CCc2cccc(OC(=O)N(C)CC)c21` (centres undefined), the figures for the IC50 at Butyrylcholinesterase [1] and against Acetylcholinesterase [2] were 0.31 µM and 525 µM, respectively.
In the case of `C#CCNC1CCc2ccc(OC(=O)N(C)CC)cc21` (centres undefined), the IC50 at Acetylcholinesterase [3] is 47 µM; in experiment [4] it was 250 µM; against Butyrylcholinesterase [5], 1.5 µM; in experiment [6] it was greater than 1000 µM.
For the molecule `CNC1CCc2ccc(OC(=O)N(C)C)cc21` (centres undefined), the IC50 against Acetylcholinesterase [7] was 1.07 µM; on Butyrylcholinesterase [8] it was 0.95 µM.
`C#CCNC1CCc2c(OC(=O)N(C)CC)cccc21` (centres undefined): the IC50 in experiment [9] was 0.83 µM; in experiment [10], 150 µM; against Acetylcholinesterase [11], 2.15 µM; against Butyrylcholinesterase [12], 0.019 µM.
As to `CCNC1CCc2ccc(OC(=O)N(C)C)cc21` (centres undefined), the figures for the IC50 (against Acetylcholinesterase [7]; in experiment [13]) were 24.5 µM and 500 µM, respectively.
Molecule `CCN(C)C(=O)Oc1ccc2c(c1)C(NC)CC2` (centres undefined) yielded an IC50 at Acetylcholinesterase [14] of 38.6 µM.
As to `C#CCN(C)C1CCc2ccc(OC(=O)N(C)CCC)cc21` (centres undefined), the IC50 on Acetylcholinesterase [15] was greater than 1000 µM.
On to `C#CCNC1CCc2ccc(OC(=O)N(C)c3ccc(OC)cc3)cc21` (centres undefined), for which the IC50 against Butyrylcholinesterase [16] is 6.4 µM; against Acetylcholinesterase [17] it was 0.86 µM.
The molecule `C#CCNC1CCc2ccc(OC(=O)NCC)cc21` (centres undefined) returned an IC50 against Acetylcholinesterase [7] of 13.7 µM.
Turning to `C#CCNC1CCc2ccc(OC(=O)N(C)Cc3ccccc3)cc21` (centres undefined), the IC50 on Butyrylcholinesterase [18] was 1.26 µM; at Acetylcholinesterase [19], 1.78 µM.
With `C#CCN(C)C1CCc2ccc(OC(=O)N(C)CC)cc21` (centres undefined), the IC50 against Acetylcholinesterase [15] was greater than 1300 µM.
The molecule `C#CCNC1CCc2ccc(OC(=O)N(CC)C3CCCCC3)cc21` (centres undefined) yielded an IC50 against Acetylcholinesterase [7] of 17.9 µM.
Take `CN(C)C(=O)Oc1cccc2c1CCC2N` (centres undefined): the IC50 was 0.014 µM against Butyrylcholinesterase [20], 9.8 µM in experiment [21], 0.009 µM on Acetylcholinesterase [22] and greater than 1000 µM in experiment [6].
Regarding `C#CCN(C)C1CCc2ccc(OC(=O)N(C)C)cc21` (centres undefined), the IC50 at Acetylcholinesterase [23] amounted to 12.9 µM; in experiment [24] it was 36 µM; in experiment [25] it was 47 µM.
Take `C#CCNC1CCc2cccc(OC(=O)N(C)C)c21` (centres undefined): the IC50 against Acetylcholinesterase [26] turned out to be 2.5 µM; against Butyrylcholinesterase [27] it was 2.8 µM.
In the case of `CNC1CCc2cccc(OC(=O)N(C)C)c21` (centres undefined), 0.51 µM corresponded to half-maximal inhibition at Acetylcholinesterase [7] (IC50).
On to `CCN(C)C(=O)Oc1cccc([C@H](C)N(C)C)c1` [RIVASTIGMINE], for which, in experiment [28], the “Bimolecular carbamoylation rate constant (ki)” value came out at 23.87 M⁻¹ s⁻¹.
